Experimental data pooled from the literature.
Each line is one published result; the experiments were not run side by side.
rep papain-like protease: Replicase polyprotein 1ab, papain-like protease (rep, Severe acute respiratory syndrome coronavirus 2, UniProt P0DTD1)
MAOA: Amine oxidase [flavin-containing] A (MAOA, Homo sapiens, UniProt P21397)
rep helicase: Replicase polyprotein 1ab, helicase (rep, Severe acute respiratory syndrome coronavirus 2, UniProt P0DTD1)
ADRA1A: Alpha-1A adrenergic receptor (ADRA1A, Homo sapiens, UniProt P35348)

Structure (SMILES)	target	observed	action	technique	quantity	result
CCCNC(=O)[C@H]1O[C@@H]1C(=O)N[C@H](C(=O)N1CCC[C@H]1C(=O)O)[C@@H](C)CC	rep papain-like protease	enzyme activity	inhibitor	FRET	IC50	170 µM
C#CCN(C)CCCCCCOc1cccc(CN(C)c2c3c(nc4ccc(C)cc24)CCCC3)c1	MAOA	enzyme activity	inhibitor	fluorescence	IC50	4.87 µM
CCC(C(=O)Nc1cc(NC2CCOC2)ccc1C)n1cc(Cl)cc2nc(SCc3ccc(F)cc3)nc1-2 (stereo not shown)	rep papain-like protease	enzyme activity	inhibitor	–	IC50	0.169 µM
Cc1cc(Nc2ncc(Cl)c(Nc3ccccc3S(=O)(=O)C(C)C)n2)c(OC(C)C)cc1C1CCNCC1	rep papain-like protease	enzyme activity	inhibitor	FRET	IC50	19.5 µM
COc1ccc2cc1Oc1ccc(cc1)C[C@H]1c3c(cc4c(c3Oc3cc5c(cc3OC)CCN(C)[C@@H]5C2)OCO4)CCN1C	rep helicase	enzyme activity	inhibitor	–	IC50	4.5 µM
CNC(=O)c1ccc(-c2cnn3ccc(C(=O)N(C)c4ccc(Cl)c(C(=O)OC)c4)cc23)cc1	ADRA1A	cell-free assay	–	–	IC50	> 30 µM
CSCCNc1nc(SCCC(F)(F)F)nc2c1ncn2[C@@H]1O[C@H](COP(=O)(O)OP(=O)(O)C(Cl)(Cl)P(=O)(O)O)[C@@H](O)[C@H]1O	rep helicase	enzyme activity	inhibitor	–	IC50	> 100 µM
CCC(C(=O)Nc1cc(NC2COC2)ccc1C)n1cc(F)cc2nc(SCc3ccc(F)cc3)nc1-2 (stereo not shown)	rep papain-like protease	enzyme activity	inhibitor	–	IC50	0.436 µM
C#CCN(C)CCOc1cccc(CN(C)c2c3c(nc4ccccc24)CCCC3)c1	MAOA	enzyme activity	inhibitor	fluorescence	IC50	10.3 µM
Brc1ccc2c(c1)C(c1ccccn1)=NCc1c(-c3cnco3)ncn1-2	Translocator protein (Tspo, Rattus norvegicus, UniProt P16257)	ligand displacement	–	radioligand	Ki	0.331 µM
COC(=O)c1cc(N(C)C(=O)c2ccn3ncc(-c4ccc(C(=O)O)cc4)c3c2)ccc1Cl	ADRA1A	cell-free assay	–	–	IC50	> 30 µM
C#CCN(C)CCCCCCCCOc1cccc(CN(C)c2c3c(nc4ccc(F)cc24)CCCC3)c1	MAOA	enzyme activity	inhibitor	fluorescence	IC50	61.3 µM
CCCC(C(=O)Nc1cc(NC2CNC2)ccc1C)n1cccc2nc(SCc3ccc(F)cc3)nc1-2 (stereo not shown)	rep papain-like protease	enzyme activity	inhibitor	–	IC50	1.48 µM
